# High-throughput results from PubChem BioAssay.
# KCNQ1 pot – potentiates or activates the human KCNQ1 potassium channel; P51787; CHO-K1 KCNQ1, thallium flux FluxOR fluorescence; active compounds read high; B-score at 10 µM; actives 0.35% (n = 310,000); AID 2648;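 active = fluorescence ratio B-score, a plate-corrected score, at least three library SD, with initial intensity B-score within 5 SD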
#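 assay system = KCNQ1-transfected CHO-K1 cells | medium = assay buffer with matched DMSO | probe or stimulus = depolarizing K+/Tl+ stimulus, K2SO4 and Tl2SO4 each 12.5 mM in 5x stock | dosing = single dose | incubation = dye 90 min, compound 20 min, room temperature | detection = kinetic FluxOR fluorescence, 10 s baseline plus 110 s post-stimulus | evaluation = ratio B score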
# KCNK9 block – blocks the human KCNK9 two-pore domain potassium channel; Q9NPC2; HEK293 KCNK9, FluxOR thallium flux fluorescence; active compounds read low; B-score at 10 µM; actives 1.2% (n = 310,000);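 active = ratio B-score over 3 SD below the library mean, with starting fluorescence within 5 SD of its mean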;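 also: negative B-score means less thallium flux so channel inhibition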
# Target sequence (Q9NPC2 whole entry, looked up, the tested form may be a part): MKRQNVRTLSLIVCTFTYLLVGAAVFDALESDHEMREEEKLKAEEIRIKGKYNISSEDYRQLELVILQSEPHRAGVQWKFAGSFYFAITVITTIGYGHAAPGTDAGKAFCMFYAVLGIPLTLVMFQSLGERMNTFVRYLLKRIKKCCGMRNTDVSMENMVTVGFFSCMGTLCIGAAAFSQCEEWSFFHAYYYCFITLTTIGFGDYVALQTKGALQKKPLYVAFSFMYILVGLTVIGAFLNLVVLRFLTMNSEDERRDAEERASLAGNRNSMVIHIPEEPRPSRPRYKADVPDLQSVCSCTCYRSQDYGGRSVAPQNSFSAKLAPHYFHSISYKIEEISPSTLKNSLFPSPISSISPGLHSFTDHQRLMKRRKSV
# hERG rescue – compounds protecting human hERG from proarrhythmic drug block; actives 0.51% (n = 310,000); CHO-hERG, FluxOR thallium flux, dofetilide IC70 present; activation (rescue from dofetilide block), less the hit threshold, % at 10 µM; Q12809;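 active = activation above the mean of controls blocked by dofetilide plus 5 SD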;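 also: thallium influx through hERG after potassium depolarization seen as dye fluorescence rise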
# KCNK3 block – human KCNK3 channel inhibition, primary screen | CHO-KCNK3 thallium flux, FluxOR fluorescence; active compounds read low | actives 0.84% (n = 340,000) | B-score at 10 µM | AID 602410;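 active = B-score under library mean minus 4 SD, starting fluorescence ratio at most library mean plus 5 SD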;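 also: more negative B-score means stronger inhibition of thallium flux through KCNK3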
# Target sequence (O14649 whole entry, looked up): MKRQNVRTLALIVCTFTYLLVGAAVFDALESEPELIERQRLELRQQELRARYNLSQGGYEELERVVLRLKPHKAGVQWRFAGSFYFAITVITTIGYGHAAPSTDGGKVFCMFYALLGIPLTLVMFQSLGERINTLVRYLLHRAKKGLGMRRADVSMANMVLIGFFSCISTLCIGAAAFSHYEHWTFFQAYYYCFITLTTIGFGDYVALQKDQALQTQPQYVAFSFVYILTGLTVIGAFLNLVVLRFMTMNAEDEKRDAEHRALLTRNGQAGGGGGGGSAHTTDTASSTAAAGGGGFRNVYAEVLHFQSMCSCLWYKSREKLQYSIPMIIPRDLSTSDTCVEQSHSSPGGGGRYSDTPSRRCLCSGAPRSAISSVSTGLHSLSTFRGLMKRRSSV
# KCNQ1 inh – inhibitors of human KCNQ1 potassium channel. P51787. CHO-K1 KCNQ1, FluxOR thallium flux fluorescence; active compounds read high. B-score at 10 µM. actives 1.3% (n = 310,000);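 active = compounds whose thallium flux B-score, printed positive for inhibition, exceeds three library SD while starting fluorescence stays within three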;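 also: channel opened by potassium depolarization with thallium stimulus after 20 min compound exposure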
# KCNQ1 inh valid – reconfirmed blocker of the human KCNQ1 potassium channel; KCNQ1 cell line, FluxOR thallium flux fluorescence; shares compounds with KCNQ1 inh; actives 93% (n = 1,600); inhibition, % at 10 µM;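 active = primary screen active, with duplicate mean exceeding buffer control mean plus 3 SD of buffer wells, cut at about 28% in these data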
# CHO KCNQ1 ctr – counter-screen for KCNQ1 inhibitors: effect in parental CHO cells; parental CHO-K1, FluxOR thallium flux fluorescence ratio; active compounds read low; zero means no signal rise above baseline; actives 21% (n = 1,600); fluorescence ratio (Tl flux) at 10 µM; AID 588366; shares compounds with KCNQ1 inh;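 active = mean of duplicate thallium-flux fluorescence ratios in parental host cells more than 5 SD below the buffer control mean, cut at about 0.38 in these data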;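 also: ratio is peak minus minimum fluorescence divided by baseline fluorescence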
# KCNQ1 APC inh – blocks human KCNQ1 current in automated patch clamp. calls only at 10 µM. shares compounds with KCNQ1 inh. AID 624120. actives 20% (n = 490). KCNQ1-CHO cells;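 active = KCNQ1 current drop exceeding 3 SD of negative control wells, seen in both duplicate runs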;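 also: steady state current during a 2 s step from -80 to +40 mV; negative values mean current inhibition and positive values mean potentiation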
# KCNQ2 spec – KCNQ1 inhibitor that also blocks rat KCNQ2 channel; shares compounds with KCNQ1 inh; AID 651746; inhibition, % at 10 µM; actives 71% (n = 1,600); KCNQ2 cells, FluxOR thallium flux fluorescence;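 active = mean percent inhibition of the KCNQ2 thallium signal more than 5 SD above the buffer-only control wells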;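 also: KCNQ2 expressed in CHO cells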
# KCNQ1 KCNE1 spec – human KCNQ1/KCNE1 inhibition in KCNQ1 specificity screen; shares compounds with KCNQ1 inh; KCNQ1/KCNE1 cells, FluxOR thallium flux fluorescence; inhibition, % at 10 µM; actives 77% (n = 1,600); AID 652147;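 active = mean percent inhibition of duplicate wells above the buffer-only control mean plus 3 SD of those controls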
# KCNK9 block conf – human KCNK9 inhibitor confirmation; shares compounds with KCNK9 block; HEK293 KCNK9 cells, FluxOR thallium flux fluorescence; inhibition, % at 10 µM; actives 43% (n = 4,900); AID 492992;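 active = thallium signal inhibited by more than 5 SD of the compound-free buffer control wells, on both duplicate plates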
# Kir21 sel – mouse Kir2.1 off-target activity of KCNK9 modulators; actives 4% (n = 4,900); AID 492993; shares compounds with KCNK9 block; Kir2.1 cells, FluxOR thallium flux fluorescence; inhibition, % at 10 µM;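 active = thallium signal drop more than 5 SD beyond the mean of the no-compound control wells, seen in both duplicate plates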;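 also: signal is fluorescence rise after thallium addition divided by baseline fluorescence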
# HEK293 Tl ctr – second counter-screen for KCNK9 modulators: effect in non-induced cells; shares compounds with KCNK9 block; non-induced KCNK9-HEK293, FluxOR thallium flux; inhibition, % at 10 µM; actives 40% (n = 4,900);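 active = thallium signal drop beyond 5 SD of the untreated control mean, on both duplicate plates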
# KCNK3 inh conf – confirmation of human KCNK3 two-pore domain potassium channel inhibitors; shares compounds with KCNK3 block; CHO-KCNK3 thallium flux, FluxOR fluorescence; 0% buffer, 100% carvedilol maximal block; ratio percent of control, % at 10 µM; actives 99% (n = 2,400);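 active = ratio percent of control, averaged over triplicates, above buffer control mean plus 5 SD, cut at about 64% in these data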;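 also: ratio is the fluorescence rise from min to max over baseline after thallium stimulus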
# KCNK3 uninduced – KCNK3 inhibitor counter-screen hit in non-induced cells; thallium flux ratio (lower = more inhibition) at 10 µM; shares compounds with KCNK3 block; non-induced KCNK3 parental cells, FluxOR thallium flux; active compounds read low; actives 40% (n = 2,400);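 active = thallium flux ratio, averaged over three wells, more than 5 SD below the buffer control mean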;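 also: host cells are CHO cells without KCNK3 induction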
# Hits are given with their value; i = inactive; nt = no result given; + = active, no number. Only some compounds are listed: those with a hit (about 3.1% of all), similar ones and a draw of the others.
SMILES,KCNQ1 pot,KCNK9 block,hERG rescue,KCNK3 block,KCNQ1 inh,KCNQ1 inh valid,CHO KCNQ1 ctr,KCNQ2 spec,KCNQ1 KCNE1 spec,KCNK3 inh conf,KCNK3 uninduced,others
CCOC(=O)c1c(CSC(=N)N)n(C)c2cc(Br)c(OC(C)=O)cc12,i,i,i,-8.8,8,43,i,60%,78%,117,0.14,
Cc1ccc(Cl)c(OCCN2CCc3ccccc3C2)c1,i,i,i,i,i,nt,nt,nt,nt,nt,nt,KCNK9 block conf=i;Kir21 sel=i;HEK293 Tl ctr=i
CSc1cccc(NC(=O)N2CCc3ccc(NC(=O)c4ccccn4)cc3C2)c1,i,i,i,-11,6,112,i,104%,178%,112,0.16,KCNQ1 APC inh=i
CC(C)CNC(=S)N1CCN(c2nc(-c3ccc(Cl)cc3)cs2)CC1,i,i,i,-9.76,11,159.0,i,127.7%,141.5%,140.3,0.123,KCNQ1 APC inh=i
Cc1ccccc1C(=O)Oc1cccc(Nc2ncnc3ccccc23)c1,i,-7.17,i,-8.83,11,152.0,0.289,121.0%,+,132.3,0.149,
O=C(NCCCc1ccccc1)c1ccc(CS(=O)Cc2ccc(Cl)cc2)o1 (configuration not stated),i,i,i,i,i,nt,nt,nt,nt,nt,nt,
CC[C@@H](C(=O)[C@@H](C)[C@@H](O)[C@H](C)[C@@H]1O[C@@H]([C@@H](CC)C(=O)O)CC[C@@H]1C)[C@H]1O[C@]2(C=C[C@@H](O)[C@]3(CC[C@@](C)([C@H]4CC[C@](O)(CC)[C@H](C)O4)O3)O2)[C@H](C)C[C@@H]1C,nt,nt,nt,i,nt,nt,nt,nt,nt,nt,nt,
O=C(NC1CCCC1)c1ccc2c(c1)N(Cc1ccc(F)cc1)CCS2,i,-13.9,i,-9.26,9,75.5,i,98.0%,90.5%,96.3,i,KCNK9 block conf=74.5%;Kir21 sel=i;HEK293 Tl ctr=41.5%
Cc1onc(-c2ccccc2)c1C(=O)OCCOc1cccc(Cl)c1,i,i,i,-14.2,7,85.5,i,86.3%,150.5%,90.3,i,
O=C(O)CCCNc1c(C(=O)Nc2ccc(Cl)cc2)cc([N+](=O)[O-])cc1[N+](=O)[O-],i,i,i,i,i,nt,nt,nt,nt,nt,nt,
CN(CC(=O)Nc1ccccc1-c1ccccc1)Cc1ccccc1Cl,i,-15.9,i,-9.63,8,75.5,i,98.3%,122.5%,120.3,0.134,KCNK9 block conf=63.0%;Kir21 sel=55.0%;HEK293 Tl ctr=45.5%
c1ccc(Sc2ncnc3ccccc23)cc1,i,i,i,i,i,nt,nt,nt,nt,nt,nt,
Cn1c(=O)c(=O)n(C)c2cc(S(=O)(=O)NCCOc3ccccc3)ccc21,i,i,i,i,i,nt,nt,nt,nt,nt,nt,
CCCCn1cnc(C(=O)OCC)c1N,i,i,i,i,i,nt,nt,nt,nt,nt,nt,
O=C(CSc1ncc(C(F)(F)F)cc1Cl)N1CCN(S(=O)(=O)c2ccc(Cl)cc2)CC1,i,i,i,i,i,nt,nt,nt,nt,nt,nt,KCNK9 block conf=i;Kir21 sel=i;HEK293 Tl ctr=i
COC(=O)c1ccc(NC(=S)NC2CCc3ccccc32)cc1 (configuration not stated),i,i,i,-8.79,7,67.5,i,64.7%,57.5%,93.3,i,
O=C(CNCc1ccccc1Cl)Nc1ccccc1N1CCCCC1,i,i,i,-8.95,7,96.0,i,115.0%,109.0%,113.7,0.151,KCNQ1 APC inh=+
Cc1occc1-c1nnc(SCC(=O)O)n1-c1ccccc1,i,i,i,i,i,nt,nt,nt,nt,nt,nt,
Cc1ccc2nc(-c3ccccc3)c(CN3CCN(c4ccccc4F)CC3)n2c1,i,i,i,i,i,nt,nt,nt,nt,nt,nt,KCNK9 block conf=i;Kir21 sel=i;HEK293 Tl ctr=i
CC(C)=CCc1c(O)cc2oc3c(CC=C(C)C)c(O)c(O)c(CC=C(C)C)c3c(=O)c2c1O,i,-13.5,i,-9.22,16,150.5,0.346,123.7%,+,145.7,0.106,KCNK9 block conf=62.0%;Kir21 sel=i;HEK293 Tl ctr=33.5%
CN(C)S(=O)(=O)c1cccc(COC(=O)c2ccc(Cl)cc2O)c1,i,-8.3,i,-9.5,7,121,i,96%,117%,131,i,KCNQ1 APC inh=i;KCNK9 block conf=50%;Kir21 sel=i;HEK293 Tl ctr=26%
CN(C)C(CNC(=O)C1CC(=O)N(Cc2ccccc2)C1)c1ccccc1 (configuration not stated),i,i,i,i,i,nt,nt,nt,nt,nt,nt,
NNC(=O)C1CC1c1ccc(Cl)cc1 (configuration not stated),i,i,i,i,i,nt,nt,nt,nt,nt,nt,
N#CC1=C(N)NC(SCc2ccc(Br)cc2)=C(C#N)C12CCCCC2,i,-6.8,i,-12,18,140,0.31,115%,159%,126,0.13,
CCC1CCCCN1c1cc(C)nc2cc(-c3cccc(C)c3)nn12 (configuration not stated),i,i,i,-12.9,8,111.5,i,103.3%,83.0%,113.7,0.153,KCNQ1 APC inh=i
Cc1ccc(S(=O)(=O)NC(C(=O)Oc2ccc3ccc(=O)oc3c2)c2ccccc2)cc1 (configuration not stated),i,i,i,i,i,nt,nt,nt,nt,nt,nt,
Cc1sc2nc(SCC(=O)NCc3ccco3)n(CCc3ccccc3)c(=O)c2c1C,i,i,i,i,i,nt,nt,nt,nt,nt,nt,
CCCN1CCc2c(sc(NC(=O)c3ccc(S(=O)(=O)N(C)c4ccccc4)cc3)c2C(=O)NC)C1,i,i,i,-8.99,15,144.0,0.281,i,+,171.3,0.0547,
CN1C(=O)/C(=C/c2ccc(O)c([N+](=O)[O-])c2)N(C)C1=S,i,i,i,i,i,nt,nt,nt,nt,nt,nt,
Cc1cc(-c2ccc(C(C)C)c(S(=O)(=O)N3CCOc4ccccc43)c2)on1,i,-6.7,i,-12,7,96,i,83%,107%,111,i,KCNQ1 APC inh=i
